Source: ChEMBL document CHEMBL3632459, “Synthesis and evaluation of aporphine analogs containing C1 allyl isosteres at the h5-HT(2A) receptor” (Bioorg Med Chem Lett, 2015)
Values belong to the compound of their own block, whether it stands above or below them.

Key:
Homo sapiens = organism: Homo sapiens; experiment: Selectivity ratio of Ke(app) for adrenergic alpha1A receptor (unknown origin) to Ke(app) for human 5-HT2A receptor
How it was run: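 Ratio of apparent Ke values from matched FLIPR calcium functional assays at human 5-HT2A and at α1A receptors. Compounds were screened at 10 μM. Ke was taken from the rightward EC50 shift of an 8-point half-log agonist curve (5-HT at 5-HT2A) with one antagonist concentration, Ke = [L]/(DR−1). Values are means of ≥2 triplicate experiments.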

[1] = target: 5-hydroxytryptamine receptor 1A (Homo sapiens) (UniProt P08908); experiment: Displacement of [3H]-8-OH-DPAT from recombinant human 5-HT1A receptor at 10 uM after […] by Microbeta scintillation counting analysis relative to control
[2] = target: 5-hydroxytryptamine receptor 5A (Homo sapiens) (UniProt P47898); experiment: Displacement of [3H]-LSD from recombinant human 5-HT5A receptor at 10 uM after […] by Microbeta scintillation counting analysis relative to control
[3] = target: Alpha-1A adrenergic receptor (Homo sapiens) (UniProt P35348); experiment: Displacement of [3H]-Prazosin from recombinant human adrenergic alpha1A receptor at 10 uM after […] by Microbeta scintillation counting analysis relative to control
[4] = target: Alpha-1B adrenergic receptor (Homo sapiens) (UniProt P35368); experiment: Displacement of [3H]-Prazosin from recombinant human adrenergic alpha1B receptor at 10 uM after […] by Microbeta scintillation counting analysis relative to control
[5] = target: Alpha-1D adrenergic receptor (Homo sapiens) (UniProt P25100); experiment: Inhibition of recombinant human adrenergic alpha1D receptor at 10 uM after […] by Microbeta scintillation counting analysis relative to control
[6] = target: Beta-1 adrenergic receptor (Homo sapiens) (UniProt P08588); experiment: Displacement of [3H]-Iodopindolol from recombinant human adrenergic beta1 receptor at 10 uM after […] by Microbeta scintillation counting analysis relative to control
[7] = target: Beta-2 adrenergic receptor (Homo sapiens) (UniProt P07550); experiment: Displacement of [3H]-Iodopindolol from recombinant human adrenergic beta2 receptor at 10 uM after […] by Microbeta scintillation counting analysis relative to control
[8] = target: Beta-3 adrenergic receptor (Homo sapiens) (UniProt P13945); experiment: Displacement of [3H]-Iodopindolol from recombinant human adrenergic beta3 receptor at 10 uM after […] by Microbeta scintillation counting analysis relative to control
Rattus norvegicus = organism: Rattus norvegicus; experiment: Displacement of [3H]-Flunitrazepam from rat brain Benzodiazepine receptor at 10 uM after […] by Microbeta scintillation counting analysis relative to control
[9] = target: D(4) dopamine receptor (Homo sapiens) (UniProt P21917); experiment: Displacement of [3H]-N-methylspiperone from recombinant human dopamine D4 receptor at 10 uM after […] by Microbeta scintillation counting analysis relative to control
[10] = target: D(2) dopamine receptor (Homo sapiens) (UniProt P14416); experiment: Displacement of [3H]-N-methylspiperone from recombinant human dopamine D2 receptor at 10 uM after […] by Microbeta scintillation counting analysis relative to control
[11] = target: D(1B) dopamine receptor (Homo sapiens) (UniProt P21918); experiment: Displacement of [3H]-[…] from recombinant human dopamine D5 receptor at 10 uM after […] by Microbeta scintillation counting analysis relative to control
[12] = target: Delta-type opioid receptor (Homo sapiens) (UniProt P41143); experiment: Displacement of [3H]-DADLE from recombinant human delta opioid receptor at 10 uM after […] by Microbeta scintillation counting analysis relative to control
[13] = target: GABA-A receptor; agonist GABA site (Homo sapiens) (UniProt P14867+P47870+P28472+P48169+P34903+P18505+P47869+P31644+Q16445); experiment: Displacement of [3H]-Muscimol from recombinant human GABAA receptor at 10 uM after […] by Microbeta scintillation counting analysis relative to control; type: protein-complex assay
[14] = target: Histamine H1 receptor (Homo sapiens) (UniProt P35367); experiment: Displacement of [3H]-Pyrilamine from recombinant human histamine H1 receptor at 10 uM after […] by Microbeta scintillation counting analysis relative to control
[15] = target: Histamine H3 receptor (Homo sapiens) (UniProt Q9Y5N1); experiment: Displacement of [3H]-alpha-methylhistamine from recombinant human histamine H3 receptor at 10 uM after […] by Microbeta scintillation counting analysis relative to control
[16] = target: Histamine H4 receptor (Homo sapiens) (UniProt Q9H3N8); experiment: Displacement of [3H]-Histamine from recombinant human histamine H4 receptor at 10 uM after […] by Microbeta scintillation counting analysis relative to control
[17] = target: Kappa-type opioid receptor (Homo sapiens) (UniProt P41145); experiment: Displacement of [3H]-U69593 from recombinant human kappa opioid receptor at 10 uM after […] by Microbeta scintillation counting analysis relative to control
[18] = target: Muscarinic acetylcholine receptor M1 (Homo sapiens) (UniProt P11229); experiment: Displacement of [3H]-QNB from recombinant human muscarinic M1 receptor at 10 uM after […] by Microbeta scintillation counting analysis relative to control
[19] = target: Muscarinic acetylcholine receptor M2 (Homo sapiens) (UniProt P08172); experiment: Displacement of [3H]-QNB from recombinant human muscarinic M2 receptor at 10 uM after […] by Microbeta scintillation counting analysis relative to control
[20] = target: Muscarinic acetylcholine receptor M3 (Homo sapiens) (UniProt P20309); experiment: Displacement of [3H]-QNB from recombinant human muscarinic M3 receptor at 10 uM after […] by Microbeta scintillation counting analysis relative to control
[21] = target: Muscarinic acetylcholine receptor M4 (Homo sapiens) (UniProt P08173); experiment: Displacement of [3H]-QNB from recombinant human muscarinic M4 receptor at 10 uM after […] by Microbeta scintillation counting analysis relative to control
[22] = target: Mu-type opioid receptor (Homo sapiens) (UniProt P35372); experiment: Displacement of [3H]-DAMGO from recombinant human mu opioid receptor at 10 uM after […] by Microbeta scintillation counting analysis relative to control
[23] = target: Sodium-dependent noradrenaline transporter (Homo sapiens) (UniProt P23975); experiment: Displacement of [3H]-Nisoxetine from recombinant human NET at 10 uM after […] by Microbeta scintillation counting analysis relative to control
[24] = target: Sodium-dependent serotonin transporter (Homo sapiens) (UniProt P31645); experiment: Displacement of [3H]-Citalopram from recombinant human SERT at 10 uM after […] by Microbeta scintillation counting analysis relative to control
[25] = target: 5-hydroxytryptamine receptor 1B (Homo sapiens, UniProt P28222); experiment: Displacement of [3H]-[…] from recombinant human 5-HT1B receptor after […] by Microbeta scintillation counting analysis
[26] = target: 5-hydroxytryptamine receptor 1D (Homo sapiens, UniProt P28221); experiment: Displacement of [3H]-[…] from recombinant human 5-HT1D receptor after […] by Microbeta scintillation counting analysis
[27] = target: 5-hydroxytryptamine receptor 1E (Homo sapiens, UniProt P28566); experiment: Displacement of [3H]-5-HT from recombinant human 5-HT1E receptor after […] by Microbeta scintillation counting analysis
[28] = target: 5-hydroxytryptamine receptor 2B (Homo sapiens, UniProt P41595); experiment: Displacement of [3H]-LSD from recombinant human 5-HT2B receptor after […] by Microbeta scintillation counting analysis
[29] = target: 5-hydroxytryptamine receptor 3A (Homo sapiens, UniProt P46098); experiment: Displacement of [3H]-LY278584 from recombinant human 5-HT3 receptor after […] by Microbeta scintillation counting analysis
[30] = target: 5-hydroxytryptamine receptor 7 (Homo sapiens, UniProt P34969); experiment: Displacement of [3H]-LSD from recombinant human 5-HT7 receptor after […] by Microbeta scintillation counting analysis
[31] = target: Alpha-2B adrenergic receptor (Homo sapiens, UniProt P18089); experiment: Displacement of [3H]-Clonidine from recombinant human adrenergic alpha2B receptor after […] by Microbeta scintillation counting analysis
[32] = target: Alpha-2C adrenergic receptor (Homo sapiens, UniProt P18825); experiment: Displacement of [3H]-Clonidine from recombinant human adrenergic alpha2C receptor after […] by Microbeta scintillation counting analysis
D(1A) dopamine receptor = D(1A) dopamine receptor (Homo sapiens, UniProt P21728); experiment: Displacement of [3H]-[…] from recombinant human dopamine D1 receptor after […] by Microbeta scintillation counting analysis
D(3) dopamine receptor = D(3) dopamine receptor (Homo sapiens, UniProt P35462); experiment: Displacement of [3H]-N-methylspiperone from recombinant human dopamine D3 receptor after […] by Microbeta scintillation counting analysis
Histamine H2 receptor = Histamine H2 receptor (Homo sapiens, UniProt P25021); experiment: Displacement of [3H]-Tiotidine from recombinant human histamine H2 receptor after […] by Microbeta scintillation counting analysis
[33] = target: Muscarinic acetylcholine receptor M5 (Homo sapiens, UniProt P08912); experiment: Displacement of [3H]-Tiotidine from recombinant human muscarinic M5 receptor after […] by Microbeta scintillation counting analysis
Translocator protein = Translocator protein (Homo sapiens, UniProt P30536); experiment: Displacement of [3H]-PK11195 from recombinant human PBR after […] by Microbeta scintillation counting analysis
Sigma 2 receptor = experiment: Displacement of [3H]-DTG from recombinant human sigma-2 receptor after […] by Microbeta scintillation counting analysis

Chain of Sodium-dependent serotonin transporter (Homo sapiens) (P31645 whole entry, looked up): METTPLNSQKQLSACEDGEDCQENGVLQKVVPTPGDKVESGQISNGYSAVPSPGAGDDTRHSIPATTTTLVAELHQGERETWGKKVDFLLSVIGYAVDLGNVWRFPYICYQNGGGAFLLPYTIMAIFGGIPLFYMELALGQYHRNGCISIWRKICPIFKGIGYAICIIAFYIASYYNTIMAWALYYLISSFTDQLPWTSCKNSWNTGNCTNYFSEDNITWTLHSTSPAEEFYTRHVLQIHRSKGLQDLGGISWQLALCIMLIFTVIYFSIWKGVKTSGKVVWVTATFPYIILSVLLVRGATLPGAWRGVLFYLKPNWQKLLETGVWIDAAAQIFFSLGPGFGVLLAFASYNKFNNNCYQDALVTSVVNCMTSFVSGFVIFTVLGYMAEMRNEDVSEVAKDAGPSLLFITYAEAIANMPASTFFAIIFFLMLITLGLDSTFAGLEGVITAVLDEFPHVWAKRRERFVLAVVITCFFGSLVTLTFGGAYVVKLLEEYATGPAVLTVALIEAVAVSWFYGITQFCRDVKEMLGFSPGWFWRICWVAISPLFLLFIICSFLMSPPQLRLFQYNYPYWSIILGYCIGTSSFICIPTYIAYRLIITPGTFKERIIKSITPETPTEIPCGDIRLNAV
Chain of 5-hydroxytryptamine receptor 1B (P28222 whole entry): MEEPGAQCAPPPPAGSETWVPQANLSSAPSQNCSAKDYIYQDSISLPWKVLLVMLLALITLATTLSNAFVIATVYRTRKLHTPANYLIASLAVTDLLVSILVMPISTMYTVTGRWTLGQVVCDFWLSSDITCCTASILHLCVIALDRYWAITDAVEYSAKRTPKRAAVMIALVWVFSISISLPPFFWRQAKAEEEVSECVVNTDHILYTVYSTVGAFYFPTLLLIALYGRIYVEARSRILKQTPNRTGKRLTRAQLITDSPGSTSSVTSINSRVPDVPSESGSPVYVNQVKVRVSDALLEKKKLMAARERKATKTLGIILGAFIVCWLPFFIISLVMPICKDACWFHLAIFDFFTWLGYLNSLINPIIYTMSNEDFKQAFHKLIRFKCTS
Chain of 5-hydroxytryptamine receptor 1A (Homo sapiens) (P08908 whole entry): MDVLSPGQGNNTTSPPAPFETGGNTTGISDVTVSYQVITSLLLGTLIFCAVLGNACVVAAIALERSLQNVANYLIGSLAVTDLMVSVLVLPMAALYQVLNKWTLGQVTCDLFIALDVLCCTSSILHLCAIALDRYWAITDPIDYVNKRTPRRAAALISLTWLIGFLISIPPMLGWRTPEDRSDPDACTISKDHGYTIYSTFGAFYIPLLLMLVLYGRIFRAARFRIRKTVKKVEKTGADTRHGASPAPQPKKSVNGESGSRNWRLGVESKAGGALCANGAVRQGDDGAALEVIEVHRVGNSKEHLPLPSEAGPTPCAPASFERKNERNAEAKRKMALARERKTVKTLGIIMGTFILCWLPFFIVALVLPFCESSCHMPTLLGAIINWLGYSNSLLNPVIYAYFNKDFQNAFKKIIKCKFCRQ
Chain of Kappa-type opioid receptor (Homo sapiens) (P41145 whole entry): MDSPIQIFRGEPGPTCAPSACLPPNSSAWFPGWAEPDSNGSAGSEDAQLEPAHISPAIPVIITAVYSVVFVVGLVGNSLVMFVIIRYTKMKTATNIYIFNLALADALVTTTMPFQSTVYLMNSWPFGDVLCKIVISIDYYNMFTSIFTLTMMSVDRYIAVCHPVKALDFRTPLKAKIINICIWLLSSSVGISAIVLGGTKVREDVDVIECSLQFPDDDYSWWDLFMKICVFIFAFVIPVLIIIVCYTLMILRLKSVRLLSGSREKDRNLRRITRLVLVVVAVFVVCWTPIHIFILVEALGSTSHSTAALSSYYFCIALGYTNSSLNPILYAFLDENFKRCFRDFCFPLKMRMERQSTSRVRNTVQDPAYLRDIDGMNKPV
Chain of D(1B) dopamine receptor (Homo sapiens) (P21918 whole entry): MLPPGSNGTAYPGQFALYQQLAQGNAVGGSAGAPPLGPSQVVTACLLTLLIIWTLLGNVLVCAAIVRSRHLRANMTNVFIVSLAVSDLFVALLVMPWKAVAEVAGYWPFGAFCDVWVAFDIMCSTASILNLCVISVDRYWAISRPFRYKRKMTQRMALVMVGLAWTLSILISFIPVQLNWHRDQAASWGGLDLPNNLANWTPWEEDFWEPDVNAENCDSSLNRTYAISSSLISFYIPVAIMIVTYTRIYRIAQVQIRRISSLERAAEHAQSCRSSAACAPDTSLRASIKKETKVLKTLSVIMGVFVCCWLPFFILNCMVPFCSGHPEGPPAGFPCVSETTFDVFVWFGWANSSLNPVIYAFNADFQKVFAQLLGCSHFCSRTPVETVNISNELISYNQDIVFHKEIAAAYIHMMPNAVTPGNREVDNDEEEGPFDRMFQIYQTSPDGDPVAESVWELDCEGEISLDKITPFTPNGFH
Chain of Translocator protein (P30536 whole entry): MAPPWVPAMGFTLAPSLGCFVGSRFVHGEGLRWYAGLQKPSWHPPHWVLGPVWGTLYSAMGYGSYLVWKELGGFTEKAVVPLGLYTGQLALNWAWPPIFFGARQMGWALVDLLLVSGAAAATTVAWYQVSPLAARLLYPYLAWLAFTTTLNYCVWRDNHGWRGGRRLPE
Chain of 5-hydroxytryptamine receptor 1D (P28221 whole entry): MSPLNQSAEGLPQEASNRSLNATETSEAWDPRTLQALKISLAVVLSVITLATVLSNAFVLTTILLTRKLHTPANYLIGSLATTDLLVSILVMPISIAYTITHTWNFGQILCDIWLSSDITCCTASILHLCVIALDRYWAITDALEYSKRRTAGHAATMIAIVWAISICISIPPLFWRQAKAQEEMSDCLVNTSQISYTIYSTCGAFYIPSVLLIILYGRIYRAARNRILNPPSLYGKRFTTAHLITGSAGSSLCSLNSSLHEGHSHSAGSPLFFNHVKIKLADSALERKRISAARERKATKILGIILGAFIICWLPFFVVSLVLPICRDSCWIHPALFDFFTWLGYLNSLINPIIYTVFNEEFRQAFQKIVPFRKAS
Chain of Beta-2 adrenergic receptor (Homo sapiens) (P07550 whole entry, looked up): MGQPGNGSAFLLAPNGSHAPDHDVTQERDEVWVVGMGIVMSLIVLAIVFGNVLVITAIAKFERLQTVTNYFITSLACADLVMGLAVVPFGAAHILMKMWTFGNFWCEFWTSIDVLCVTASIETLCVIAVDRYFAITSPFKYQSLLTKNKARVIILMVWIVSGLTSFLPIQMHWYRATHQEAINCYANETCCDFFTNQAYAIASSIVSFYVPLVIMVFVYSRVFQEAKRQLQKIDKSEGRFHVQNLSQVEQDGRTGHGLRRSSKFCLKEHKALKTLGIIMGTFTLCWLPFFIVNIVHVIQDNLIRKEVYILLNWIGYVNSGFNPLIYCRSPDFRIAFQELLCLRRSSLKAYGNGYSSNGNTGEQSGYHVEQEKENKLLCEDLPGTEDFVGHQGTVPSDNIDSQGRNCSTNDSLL
Chain of 5-hydroxytryptamine receptor 3A (P46098 whole entry): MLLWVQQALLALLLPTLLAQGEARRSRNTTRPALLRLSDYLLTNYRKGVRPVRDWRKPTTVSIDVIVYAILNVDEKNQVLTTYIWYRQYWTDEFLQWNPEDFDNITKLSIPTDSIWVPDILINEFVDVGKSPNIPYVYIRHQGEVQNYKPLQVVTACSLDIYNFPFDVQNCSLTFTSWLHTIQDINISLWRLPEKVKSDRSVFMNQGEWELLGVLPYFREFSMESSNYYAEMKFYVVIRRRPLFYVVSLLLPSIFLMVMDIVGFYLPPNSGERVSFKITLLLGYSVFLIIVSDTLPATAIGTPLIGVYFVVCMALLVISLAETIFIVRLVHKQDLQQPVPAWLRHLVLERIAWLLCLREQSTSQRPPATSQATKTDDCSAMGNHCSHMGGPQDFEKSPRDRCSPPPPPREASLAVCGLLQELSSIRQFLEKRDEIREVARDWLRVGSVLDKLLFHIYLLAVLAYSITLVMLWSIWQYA
Chain of Histamine H3 receptor (Homo sapiens) (Q9Y5N1 whole entry): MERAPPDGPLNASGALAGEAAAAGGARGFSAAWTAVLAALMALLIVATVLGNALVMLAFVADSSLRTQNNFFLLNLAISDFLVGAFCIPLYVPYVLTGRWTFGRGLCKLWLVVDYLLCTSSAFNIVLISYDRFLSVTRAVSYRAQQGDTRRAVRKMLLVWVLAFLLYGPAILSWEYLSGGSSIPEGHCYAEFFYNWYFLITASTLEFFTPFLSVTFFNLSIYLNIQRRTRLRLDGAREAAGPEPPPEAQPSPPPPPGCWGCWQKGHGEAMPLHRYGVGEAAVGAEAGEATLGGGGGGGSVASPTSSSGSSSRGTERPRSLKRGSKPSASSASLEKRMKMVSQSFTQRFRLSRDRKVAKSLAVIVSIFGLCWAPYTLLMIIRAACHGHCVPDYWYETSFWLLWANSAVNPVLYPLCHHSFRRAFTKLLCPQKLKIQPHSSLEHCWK
Chain of D(2) dopamine receptor (Homo sapiens) (P14416 whole entry): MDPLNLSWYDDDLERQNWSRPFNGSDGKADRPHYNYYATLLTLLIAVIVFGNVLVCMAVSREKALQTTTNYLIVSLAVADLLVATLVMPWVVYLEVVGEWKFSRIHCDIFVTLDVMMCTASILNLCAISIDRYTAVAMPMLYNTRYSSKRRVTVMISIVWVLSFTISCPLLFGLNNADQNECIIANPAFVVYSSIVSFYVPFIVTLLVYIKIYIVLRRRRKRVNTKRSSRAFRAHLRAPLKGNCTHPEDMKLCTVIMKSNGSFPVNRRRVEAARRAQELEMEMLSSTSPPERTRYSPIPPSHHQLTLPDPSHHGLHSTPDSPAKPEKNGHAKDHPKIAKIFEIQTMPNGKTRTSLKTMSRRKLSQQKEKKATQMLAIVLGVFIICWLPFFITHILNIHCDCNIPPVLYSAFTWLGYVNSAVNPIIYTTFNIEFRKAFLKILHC

Ratio Ke (Homo sapiens): > 1090
inhibition [1]: < 50%
inhibition [2]: < 50%
inhibition [3]: < 50%
inhibition [4]: < 50%
inhibition [5]: < 50%
inhibition [6]: < 50%
inhibition [7]: < 50%
inhibition [8]: < 50%
inhibition (Rattus norvegicus): < 50%
inhibition [9]: < 50%
inhibition [10]: < 50%
inhibition [11]: < 50%
inhibition [12]: < 50%
inhibition [13]: < 50%
inhibition [14]: < 50%
inhibition [15]: < 50%
inhibition [16]: < 50%
inhibition [17]: < 50%
inhibition [18]: < 50%
inhibition [19]: < 50%
inhibition [20]: < 50%
inhibition [21]: < 50%
inhibition [22]: < 50%
inhibition [23]: < 50%
inhibition [24]: < 50%
Ki [25]: > 900 nM
Ki [26]: > 900 nM
Ki [27]: > 900 nM
Ki [28]: > 900 nM
Ki [29]: > 900 nM
Ki [30]: > 900 nM
Ki [31]: > 900 nM
Ki [32]: > 900 nM
Ki (D(1A) dopamine receptor): > 900 nM
Ki (D(3) dopamine receptor): > 900 nM
Ki (Histamine H2 receptor): > 900 nM
Ki [33]: > 900 nM
Ki (Translocator protein): > 900 nM
Ki (Sigma 2 receptor): > 300 nM
SMILES: COc1cc2c3c(c1OCc1ccc(Br)cc1)-c1cc4c(cc1CC3N(C)CC2)OCO4 (stereo unspecified)

SMILES: COc1cc2c3c(c1OCCOC(C)=O)-c1cc4c(cc1CC3N(C)CC2)OCO4 (stereo unspecified)
Ratio Ke (Homo sapiens): 0.3
